In ChEMBL document CHEMBL5303300, “EUbOPEN Chemogenomics Library - Multiplex” (2023):
“And” between values parts separate entries of the source, which are not always exact repeats. Equal entries are not always repeated.

Test system: Fibroblast
Assay: Multiplex assay against human fibroblast
Format: toxicity, cell-based
Conditions: number of replicates 2
How it was run: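 Per cents of healthy-nucleus cells form the tubulin, mitochondrial-mass and membrane-permeability phenotype values. Live cells were stained at seeding with Hoechst33342, BioTracker Green Microtubule Cytoskeleton Dye, MitoTracker Red and Annexin V Alexa Fluor 680. After compound addition they were imaged on a CQ1 microscope at 37°C and 5% CO2, and CellPathfinder machine-learning gating split them into Hoechst high-intensity objects or normal cells, normal cells into healthy, pyknosed or fragmented nuclei, and pyknosed cells into mitotic or apoptotic.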

[1] = 12 h, 1 µM, compound concentration 1 uM
[2] = 12 h, 10 µM, compound concentration 10 uM
[3] = 24 h, 1 µM, compound concentration 1 uM
[4] = 24 h, 10 µM, compound concentration 10 uM
[5] = 48 h, 1 µM, compound concentration 1 uM
[6] = 48 h, 10 µM, compound concentration 10 uM

Structure (SMILES): Cc1cc(NC(=O)c2cccc(NC(=O)/C=C/CN(C)C)c2)ccc1Nc1nccc(-c2cccnc2)n1
- Population Apoptotic (%) [1]: 39% and 33%
- Population Fragmented Nuclei (%) [1]: 12% and 17%
- Population Healthy Nuclei (%) [1]: 63% and 56%
- Population Hoechst High Intensity Objects (%) [1]: 0%
- Population Membrane Permeable-Phenotype (%) [1]: 9% and 11%
- Population Mitochondria Different-Phenotype (%) [1]: 0% and 1%
- Population Mitotic Cells (%) [1]: 60% and 66%
- Population Normal (%) [1]: 100%
- Population Pyknosed Nuclei (%) [1]: 24% and 25%
- Population Tubulin-Different-Phenotype (%) [1]: 18% and 11%
- Total Cell Count [1]: 190 and 197
- Population Apoptotic (%) [2]: 48% and 33%
- Population Fragmented Nuclei (%) [2]: 4% and 10%
- Population Healthy Nuclei (%) [2]: 53% and 56%
- Population Hoechst High Intensity Objects (%) [2]: 0%
- Population Membrane Permeable-Phenotype (%) [2]: 7% and 14%
- Population Mitochondria Different-Phenotype (%) [2]: 8% and 2%
- Population Mitotic Cells (%) [2]: 51% and 66%
- Population Normal (%) [2]: 100% and 99%
- Population Pyknosed Nuclei (%) [2]: 41% and 33%
- Population Tubulin-Different-Phenotype (%) [2]: 77% and 50%
- Total Cell Count [2]: 130 and 219
- Population Apoptotic (%) [3]: 47% and 40%
- Population Fragmented Nuclei (%) [3]: 22% and 24%
- Population Healthy Nuclei (%) [3]: 54% and 52%
- Population Hoechst High Intensity Objects (%) [3]: 0%
- Population Membrane Permeable-Phenotype (%) [3]: 5% and 3%
- Population Mitochondria Different-Phenotype (%) [3]: 0% and 2%
- Population Mitotic Cells (%) [3]: 52% and 59%
- Population Normal (%) [3]: 100%
- Population Pyknosed Nuclei (%) [3]: 23%
- Population Tubulin-Different-Phenotype (%) [3]: 21% and 13%
- Total Cell Count [3]: 230 and 222
- Population Apoptotic (%) [4]: 53% and 39%
- Population Fragmented Nuclei (%) [4]: 11%
- Population Healthy Nuclei (%) [4]: 36% and 51%
- Population Hoechst High Intensity Objects (%) [4]: 0%
- Population Membrane Permeable-Phenotype (%) [4]: 6% and 7%
- Population Mitochondria Different-Phenotype (%) [4]: 18% and 13%
- Population Mitotic Cells (%) [4]: 46% and 60%
- Population Normal (%) [4]: 99%
- Population Pyknosed Nuclei (%) [4]: 51% and 36%
- Population Tubulin-Different-Phenotype (%) [4]: 81% and 63%
- Total Cell Count [4]: 118 and 221
- Population Apoptotic (%) [5]: 68% and 75%
- Population Fragmented Nuclei (%) [5]: 24% and 29%
- Population Healthy Nuclei (%) [5]: 62% and 60%
- Population Hoechst High Intensity Objects (%) [5]: 0%
- Population Membrane Permeable-Phenotype (%) [5]: 6% and 4%
- Population Mitochondria Different-Phenotype (%) [5]: 1% and 0%
- Population Mitotic Cells (%) [5]: 31% and 25%
- Population Normal (%) [5]: 100% and 99%
- Population Pyknosed Nuclei (%) [5]: 13% and 10%
- Population Tubulin-Different-Phenotype (%) [5]: 23% and 29%
- Total Cell Count [5]: 237 and 239
- Population Apoptotic (%) [6]: 82% and 60%
- Population Fragmented Nuclei (%) [6]: 14%
- Population Healthy Nuclei (%) [6]: 30% and 39%
- Population Hoechst High Intensity Objects (%) [6]: 0%
- Population Membrane Permeable-Phenotype (%) [6]: 19% and 12%
- Population Mitochondria Different-Phenotype (%) [6]: 22% and 15%
- Population Mitotic Cells (%) [6]: 17% and 39%
- Population Normal (%) [6]: 100% and 99%
- Population Pyknosed Nuclei (%) [6]: 54% and 45%
- Population Tubulin-Different-Phenotype (%) [6]: 80% and 78%
- Total Cell Count [6]: 117 and 218

Structure (SMILES): C[C@H](N)Cn1ccc2cc(F)c(Cl)cc21.O=C(O)/C=C/C(=O)O
- Population Apoptotic (%) [1]: 44% and 40%
- Population Fragmented Nuclei (%) [1]: 14%
- Population Healthy Nuclei (%) [1]: 74% and 61%
- Population Hoechst High Intensity Objects (%) [1]: 0%
- Population Membrane Permeable-Phenotype (%) [1]: 5% and 6%
- Population Mitochondria Different-Phenotype (%) [1]: 0% and 1%
- Population Mitotic Cells (%) [1]: 55% and 60%
- Population Normal (%) [1]: 100%
- Population Pyknosed Nuclei (%) [1]: 11% and 24%
- Population Tubulin-Different-Phenotype (%) [1]: 14% and 11%
- Total Cell Count [1]: 252 and 208
- Population Apoptotic (%) [2]: 45% and 37%
- Population Fragmented Nuclei (%) [2]: 14% and 22%
- Population Healthy Nuclei (%) [2]: 69% and 58%
- Population Hoechst High Intensity Objects (%) [2]: 0%
- Population Membrane Permeable-Phenotype (%) [2]: 11% and 12%
- Population Mitochondria Different-Phenotype (%) [2]: 3% and 6%
- Population Mitotic Cells (%) [2]: 54% and 62%
- Population Normal (%) [2]: 100%
- Population Pyknosed Nuclei (%) [2]: 16% and 19%
- Population Tubulin-Different-Phenotype (%) [2]: 24% and 26%
- Total Cell Count [2]: 189 and 184
- Population Apoptotic (%) [3]: 42% and 68%
- Population Healthy Nuclei (%) [3]: 25% and 72%
- Population Hoechst High Intensity Objects (%) [3]: 1% and 0%
- Population Mitochondria Different-Phenotype (%) [3]: 2% and 1%
- Population Mitotic Cells (%) [3]: 57% and 31%
- Population Normal (%) [3]: 98% and 99%
- Population Pyknosed Nuclei (%) [3]: 23% and 11%
- Total Cell Count [3]: 149 and 256
- Population Apoptotic (%) [4]: 53% and 51%
- Population Fragmented Nuclei (%) [4]: 24% and 28%
- Population Healthy Nuclei (%) [4]: 63% and 56%
- Population Hoechst High Intensity Objects (%) [4]: 0%
- Population Membrane Permeable-Phenotype (%) [4]: 4% and 7%
- Population Mitochondria Different-Phenotype (%) [4]: 0% and 5%
- Population Mitotic Cells (%) [4]: 46% and 48%
- Population Normal (%) [4]: 99% and 100%
- Population Pyknosed Nuclei (%) [4]: 12% and 14%
- Population Tubulin-Different-Phenotype (%) [4]: 23% and 28%
- Total Cell Count [4]: 208
- Population Apoptotic (%) [5]: 65% and 56%
- Population Fragmented Nuclei (%) [5]: 18% and 21%
- Population Healthy Nuclei (%) [5]: 67% and 59%
- Population Hoechst High Intensity Objects (%) [5]: 0%
- Population Membrane Permeable-Phenotype (%) [5]: 4% and 5%
- Population Mitochondria Different-Phenotype (%) [5]: 0% and 1%
- Population Mitotic Cells (%) [5]: 34% and 43%
- Population Normal (%) [5]: 100% and 99%
- Population Pyknosed Nuclei (%) [5]: 13% and 18%
- Population Tubulin-Different-Phenotype (%) [5]: 7% and 9%
- Total Cell Count [5]: 258 and 233
- Population Apoptotic (%) [6]: 60% and 65%
- Population Fragmented Nuclei (%) [6]: 33% and 30%
- Population Healthy Nuclei (%) [6]: 58% and 60%
- Population Hoechst High Intensity Objects (%) [6]: 0%
- Population Membrane Permeable-Phenotype (%) [6]: 4% and 6%
- Population Mitochondria Different-Phenotype (%) [6]: 0% and 1%
- Population Mitotic Cells (%) [6]: 40% and 35%
- Population Normal (%) [6]: 99%
- Population Pyknosed Nuclei (%) [6]: 7% and 9%
- Population Tubulin-Different-Phenotype (%) [6]: 22% and 18%
- Total Cell Count [6]: 255 and 217
